{"source": "paper PMC6221542", "about": "(Science Advances, 2018)", "molecules": {"B1": {"name": "MS3L1: MS3L1 chromodomain, cloned sequence 29-94 (protein, UniProt Q8N5Y2 29-94, looked up, fragment)", "chain": "VLYDAKIVDVIVGKDEKGRKIPEYLIHFNGWNRSWDRWAAEDHVLRDTDENRRLQRKLARKAVARL", "modifications": "chromodomain"}}, "key": {"[1]": {"system": "methylated H3K9 and H3K27 peptides", "experiment": "Peptide microarray, chromodomain binding profile", "set-up": "species or system human", "conditions": "cluster 3 = H3K9 peptides with different PTMs", "how_it_was_run": "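Array of 467 unmodified and modified peptides (desalted, mass-spectrometry checked) printed in triplicate spots on glass slides and probed with chromodomain proteins. Signal intensities converted to z scores per chromodomain using all its intensities: z = (x − mean)/SD. Hierarchical clustering grouped chromodomains into three categories and peptides into six clusters by binding preference.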"}, "[2]": {"system": "H4K20me1", "experiment": "Peptide microarray, chromodomain binding to H4K20me1", "set-up": "species or system human", "conditions": "no dsDNA in binding buffer", "how_it_was_run": "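Custom array of 467 unmodified and modified peptides (synthesized, desalted, mass-spec checked), each spotted in triplicate on glass slides. Chromodomain proteins were bound to the printed array and analyzed by a previously described protocol. The CBX1 mutant chromodomain was instead screened on a commercial modified-histone peptide array.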"}}}
{"molecule": "B1", "values": [{"measurement": "interaction with peptide cluster 3 (in words)", "setting": "[1]", "value": "lacked significant interaction with cluster 3"}, {"measurement": "interaction with H4K20me1 (in words)", "setting": "[2]", "value": "did not show interaction with this mark"}]}
